In brackets after ≈: the same amount, converted by molar mass. Where only a bound is given, the exact number is not on record here.

The test system of assay [1] is Mycobacterium tuberculosis. The assay is described as follows: Antimycobacterial activity against Mycobacterium tuberculosis H37Rv after 7 days by resazurine microtiter assay. It counts as functional. The following applies: 168 h. The procedure, abridged:
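M. tuberculosis broth microdilution (REMA). Compounds dissolved as DMSO stocks and diluted in Middlebrook 7H9 broth with OADC enrichment. Culture and compounds combined in 96-well plates, in triplicate, incubated 7 days at 37 °C. Resazurin then added; fluorescence read at 530 nm excitation, 590 nm emission. Isoniazid run on every plate as standard.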
For orientation: The colour change of resazurin is a common sign of viable cells or microbes.

Assay [2] in a line: Selectivity index, ratio of IC50 for mouse J774 cells to MIC for Mycobacterium tuberculosis H37Rv. The format is functional.
The next assay has as its system J774. The assay is described as follows: Cytotoxicity against mouse J774 cells after 24 hrs by resazurin assay. It counts as cell-based. The note with it: J774, 24 h. Summed up:
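J774 macrophages grown to confluence at 37 °C in 5% CO2, then seeded at 1 × 10^5 cells/mL and allowed 24 h to adhere. Resazurin added for 6 h; fluorescence read at 530 nm excitation, 590 nm emission.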

Regarding `S=C(N/N=C(/C(=N/NC(=S)Nc1ccccc1)c1ccccc1)c1ccccc1)Nc1ccccc1`, in assay [1], the lowest concentration to inhibit growth (MIC) was 49.1 µM (≈ 25 µg/mL). For the same molecule, the “Selectivity Index” value in assay [2] is listed as 50. In the assay with J774, this molecule registered a half-inhibitory concentration (IC50) of 2460 µM.
With `O=C(N/N=C(/C(=N/NC(=O)c1ccncc1)c1ccccc1)c1ccccc1)c1ccncc1`, the lowest concentration to inhibit growth in assay [1] (MIC) was 27.9 µM (≈ 12.5 µg/mL). For the same molecule, the “Selectivity Index” value in assay [2] was 12.5. In the assay on J774, this molecule gave an IC50 of 349 µM.
`O=C(N/N=C/c1ccccn1)c1ccccc1O`: the minimal inhibitory concentration (MIC) in assay [1] was at least 1040 µM. In assay [2], the “Selectivity Index” value was “<=1.25”. Moreover, the half-maximal inhibitory concentration (IC50) in the assay with J774 came to 1300 µM.
In the case of `C/C(=N\NC(=S)N1CCCCCC1)c1ccccn1`, the minimal inhibitory concentration (MIC) in assay [1] was at least 181 µM. Also, in assay [2], the “Selectivity Index” value is on record as “<=25”. Further, in the assay with J774, half-maximal inhibition (IC50) required 4520 µM.
In assay [1], `C/C(=N\NC(=S)Nc1ccccc1)c1ccccn1` registered an MIC of 57.7 µM (≈ 15.6 µg/mL).
`O=C(N/N=C/c1ccccc1O)c1ccccc1O` gave a minimum inhibitory concentration (MIC) in assay [1] of 122 µM (≈ 31.3 µg/mL). Besides, the “Selectivity Index” value in assay [2] is listed as 10. The molecule further had a 50% inhibitory concentration (IC50) with J774 of 1220 µM.
In the case of `C/C(=N\NC(N)=S)c1ccccn1`, in assay [1], the MIC was determined as 161 µM (≈ 31.3 µg/mL).
As for `CNC(=S)N/N=C(\C)c1ccccn1`, the MIC in assay [1] was found to be 37.5 µM (≈ 7.8 µg/mL).
Turning to `CCNC(=S)N/N=C(\C)c1ccccn1`, it took 14.1 µM (≈ 3.13 µg/mL) to inhibit growth in assay [1] (MIC). For the same molecule, the “Selectivity Index” value in assay [2] was 200. In the assay on J774, this molecule came in with an IC50 of 2810 µM.

What is called MIC is the smallest concentration in the dilution series that meets the test's criterion for growth inhibition. Usually IC50 stands for the concentration at which inhibition is half-maximal. Read a high IC50 as weaker potency.

These data come from ChEMBL document CHEMBL1157875, “Thiosemicarbazones, semicarbazones, dithiocarbazates and hydrazide/hydrazones: anti-Mycobacterium tuberculosis activity and cytotoxicity” (Eur J Med Chem, 2010).
